What all share (assay type): functional, cell-based
Assay [1] deals with A549. The assay is described as follows: Cytotoxicity against human A549 cells after 48 hrs. The settings on record: A549, 48 h. The method in brief:
(§1)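 Cells from the Shanghai Cell Bank were kept in RPMI1640 with 15% hormone-free heat-inactivated FBS, 2 mM glutamine, 100 U/mL penicillin G and 100 µg/mL streptomycin. Seeding was 5 × 10^4 cells/mL for K562 and 4 × 10^4 cells/mL for A549 and HepG2. Cells were exposed to compound for 48 h, and viability was read by CCK-8 at 450 and 650 nm. IC50 values come from triplicate experiments.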

Assay [2] concerns K562. Description: Cytotoxicity against human K562 cells after 48 hrs. Particulars: K562, 48 h. The essentials: as §1
Assay [3] concerns HepG2. Description: Cytotoxicity against human HepG2 cells after 48 hrs. Particulars: HepG2, 48 h. The method in brief:
as §1

A value given as a limit tells only on which side of the number the result lay.

Usually IC50 stands for the midpoint of a concentration-inhibition curve. Low values mean greater potency in that assay, high ones weaker potency in that assay.

Regarding `C=C1C(=O)O[C@H]2/C=C(\C)C[C@@H]3C=C(CC/C=C(\C)CC[C@H]12)C(=O)O3`, the IC50 in assay [1] is 1960 nM; in assay [2], 1250 nM; in assay [3], 1400 nM.
As for `C=C1C(=O)O[C@H]2/C=C(\C)C[C@@H]3C=C(CC[C@@H](OO)C(=C)CC[C@H]12)C(=O)O3`, the values for the IC50 in assay [1], in assay [2] and in assay [3] were 4180 nM, 4300 nM and 3110 nM, respectively.
In the same order, the values of `C=C1C(=O)O[C@H]2/C=C(\C)C[C@@H]3C=C(C/C=C/[C@@](C)(OO)CC[C@H]12)C(=O)O3` are 1550 nM, 1200 nM and 900 nM.
In the same order, the values of `C=C1[C@@H]2C[C@@H](O)[C@@H]3[C@](C2)(C(=O)O[C@H]2C[C@H](O)C(C)(C)[C@H]4[C@H](O)OC(=O)[C@@]243)[C@@H]1O` [EMEMOGIN] are more than 10000 nM, more than 10000 nM and more than 10000 nM.
Taken in the same sequence, the figures for `C=C1C(=O)[C@]23C[C@H]1CC[C@H]2[C@@]12CO[C@@H](O)[C@@H]1C(C)(C)[C@@H](O)C[C@@H]2OC3=O` [ENEMIN] were more than 10000 nM, 1620 nM and 2020 nM.
On to `C=C1[C@@H](O)[C@]23[C@H](O)[C@H]1CC[C@H]2[C@@]12CO[C@@]3(O)[C@@H](O)[C@@H]1C(C)(C)CC[C@@H]2O` [ENMENOL], for which the IC50 in assay [1], in assay [2] and in assay [3] was more than 10000 nM in each case.
In the case of `C=C1C(=O)[C@]23C[C@H]1C[C@H](O)[C@H]2[C@@]12CO[C@@H](O)[C@@H]1C(C)(C)CC[C@@H]2OC3=O` [EPINODOSIN], the figures for the IC50 in assay [1], in assay [2] and in assay [3] were 2100 nM, 560 nM and 1620 nM, respectively.
Taken in the same sequence, the figures for `CC1(C)CC[C@@H]2OC(=O)[C@@]34C[C@@H](C[C@H](O)[C@H]3[C@]23CO[C@@H](O)[C@H]13)[C@@H](CO)C4=O` [MAOYECRYSTAL D] were more than 10000 nM, more than 10000 nM and more than 10000 nM.
Taken in the same sequence, the figures for `C=C1[C@@H]2C[C@@H](O)[C@H]3[C@@]45CO[C@@](O)([C@@H](O)[C@@H]4C(C)(C)CC[C@@H]5O)[C@]3(C2)[C@@H]1O` [NERVOSANIN B] were more than 10000 nM, more than 10000 nM and more than 10000 nM.
Turning to `C=C1C(=O)[C@]23C[C@H]1C[C@@H](O)[C@H]2[C@@]12CO[C@@H](O)[C@@H]1C(C)(C)CC[C@@H]2OC3=O` [NODOSIN], the IC50 in assay [1] was more than 10000 nM; in assay [2], 540 nM; in assay [3], 1920 nM.
In the case of `C=C1C(=O)[C@]23C[C@H]1C[C@@H](O)[C@H]2[C@]12CO[C@@H]4OC[C@](C)(CC[C@@H]1OC3=O)[C@@H]42` [SCULPONEATIN A], the IC50 was 1900 nM in assay [1], 1620 nM in assay [2] and 1770 nM in assay [3].
In the same order, the values of `C=C1[C@@H]2C[C@@H](O)[C@@H]3[C@](C2)(C(=O)O[C@H]2CC[C@@]4(C)CO[C@H]5OC[C@]23[C@H]54)[C@@H]1O` [SCULPONEATIN B] are more than 10000 nM, more than 10000 nM and more than 10000 nM.
Taken in the same sequence, the figures for `C=C1C(=O)[C@]23C[C@H]1C[C@@H](O)[C@H]2[C@@]1(COC3=O)[C@@H]2[C@H]3OC[C@]2(C)CC[C@H]1O3` [SCULPONEATIN C] were 2730 nM, 780 nM and 680 nM.
In the same order, the values of `C=C1[C@@H]2C[C@H](O)[C@@H]3[C@](C2)(C(=O)OC2O[C@H](O)[C@@H]4[C@@](C)(CO)CC[C@H](O)[C@]243)[C@@H]1O` (some centres undefined) [SCULPONEATIN D] are more than 10000 nM, more than 10000 nM and more than 10000 nM.
For the compound `C[C@]12CC[C@@H]3OC(=O)[C@@]45C[C@@H](C[C@@H](O)[C@H]4[C@]34CO[C@H](OC1)[C@H]24)[C@@]1(CCC2=C(O1)[C@]13C[C@H]2C[C@@H](O)[C@H]1[C@]12CO[C@@H]4OC[C@](C)(CC[C@@H]1OC3=O)[C@@H]42)C5=O` [SCULPONIN D], the IC50 in assay [1] was 1000 nM; in assay [2], 1500 nM; in assay [3], 1120 nM.
In the same order, the values of `CC1(C)[C@H]2[C@H](O)OC[C@@]23[C@H](C[C@@H]1O)OC(=O)[C@@]12C[C@@H](C[C@@H](O)[C@H]13)[C@@]1(CCC3=C(O1)[C@]14C[C@H]3C[C@@H](O)[C@H]1[C@]13CO[C@@H]5OC[C@](C)(CC[C@@H]1OC4=O)[C@@H]53)C2=O` [SCULPONIN E] are 1850 nM, 2000 nM and 1620 nM.
Taken in the same sequence, the figures for `C=C1[C@@H]2C[C@H](O)[C@@H]3[C@](C2)(C(=O)O[C@H]2C[C@H](O)C(C)(C)[C@H]4[C@H](O)OC[C@@]243)[C@@H]1OC(C)=O` [SCULPONIN F] were more than 10000 nM, more than 10000 nM and more than 10000 nM.
Taken in the same sequence, the figures for `C=C1C(=O)[C@]23C[C@H]1C[C@@H](O)[C@H]2[C@]12CO[C@H]4O[C@@H](O)[C@](C)(CC[C@@H]1OC3=O)[C@@H]42` [SCULPONIN G] were more than 10000 nM, more than 10000 nM and more than 10000 nM.
With `C=C1C(=O)[C@]23C[C@H]1C[C@@H](O)[C@H]2[C@]12CO[C@@H]4O[C@H](O)[C@](C)(CC[C@@H]1OC3=O)[C@@H]42` [SCULPONIN H], the IC50 in assay [1], in assay [2] and in assay [3] was more than 10000 nM in each case.
As to `C=C1[C@@H]2C[C@@H](O)[C@@H]3[C@](C2)(C(=O)O[C@H]2CC[C@@]4(C)[C@H](O)O[C@H]5OC[C@]23[C@H]54)[C@@H]1O` [SCULPONIN I], the IC50 in assay [1], in assay [2] and in assay [3] was more than 10000 nM throughout.
In the case of `C=C1[C@@H]2C[C@@H](O)[C@@H]3[C@](C2)(C(=O)O[C@H]2CC[C@]4(C)[C@H]5[C@H](OC[C@@]253)O[C@@H]4O)[C@@H]1O` [SCULPONIN J], the IC50 in assay [1], in assay [2] and in assay [3] was more than 10000 nM throughout.
With `C=C1C(O)[C@]23C[C@H]1C[C@H](O)[C@H]2[C@]12CCC[C@@](C)(CO)[C@H]1[C@H](O)[C@]3(O)OC2` (some centres undefined) [SCULPONIN K], the IC50 in assay [1], in assay [2] and in assay [3] was more than 10000 nM each time.
For the compound `C=C1[C@@H]2CC(=O)[C@H]3[C@]45C=CC[C@@](C)(CO)[C@H]4[C@H](O)[C@](O)(OC5)[C@]3(C2)[C@@H]1O` [SCULPONIN L], the IC50 in assay [1], in assay [2] and in assay [3] was more than 10000 nM in each case.

Source of the values: ChEMBL document CHEMBL1154242, “ent-Kaurane and cembrane diterpenoids from Isodon sculponeatus and their cytotoxicity” (J Nat Prod, 2009).
